Reference: ChEMBL document CHEMBL2086345, “Metabotropic glutamate receptor 5 negative allosteric modulators as novel tools for in vivo investigation” (ACS Med Chem Lett, 2012)
Each block holds one compound with its values, some of them ahead of it. The source made the active and inactive calls. No cut-off for these calls is given here.

Tests used:
[1] = biological target: T1, Metabotropic glutamate receptor 5 (Rattus norvegicus, UniProt P31424); test: Displacement of [3H]MPEP from mGluR5 in Sprague-Dawley rat brain membrane after 60 mins by liquid scintillation counting; format: cell membranes
T1 sequence (P31424 whole entry): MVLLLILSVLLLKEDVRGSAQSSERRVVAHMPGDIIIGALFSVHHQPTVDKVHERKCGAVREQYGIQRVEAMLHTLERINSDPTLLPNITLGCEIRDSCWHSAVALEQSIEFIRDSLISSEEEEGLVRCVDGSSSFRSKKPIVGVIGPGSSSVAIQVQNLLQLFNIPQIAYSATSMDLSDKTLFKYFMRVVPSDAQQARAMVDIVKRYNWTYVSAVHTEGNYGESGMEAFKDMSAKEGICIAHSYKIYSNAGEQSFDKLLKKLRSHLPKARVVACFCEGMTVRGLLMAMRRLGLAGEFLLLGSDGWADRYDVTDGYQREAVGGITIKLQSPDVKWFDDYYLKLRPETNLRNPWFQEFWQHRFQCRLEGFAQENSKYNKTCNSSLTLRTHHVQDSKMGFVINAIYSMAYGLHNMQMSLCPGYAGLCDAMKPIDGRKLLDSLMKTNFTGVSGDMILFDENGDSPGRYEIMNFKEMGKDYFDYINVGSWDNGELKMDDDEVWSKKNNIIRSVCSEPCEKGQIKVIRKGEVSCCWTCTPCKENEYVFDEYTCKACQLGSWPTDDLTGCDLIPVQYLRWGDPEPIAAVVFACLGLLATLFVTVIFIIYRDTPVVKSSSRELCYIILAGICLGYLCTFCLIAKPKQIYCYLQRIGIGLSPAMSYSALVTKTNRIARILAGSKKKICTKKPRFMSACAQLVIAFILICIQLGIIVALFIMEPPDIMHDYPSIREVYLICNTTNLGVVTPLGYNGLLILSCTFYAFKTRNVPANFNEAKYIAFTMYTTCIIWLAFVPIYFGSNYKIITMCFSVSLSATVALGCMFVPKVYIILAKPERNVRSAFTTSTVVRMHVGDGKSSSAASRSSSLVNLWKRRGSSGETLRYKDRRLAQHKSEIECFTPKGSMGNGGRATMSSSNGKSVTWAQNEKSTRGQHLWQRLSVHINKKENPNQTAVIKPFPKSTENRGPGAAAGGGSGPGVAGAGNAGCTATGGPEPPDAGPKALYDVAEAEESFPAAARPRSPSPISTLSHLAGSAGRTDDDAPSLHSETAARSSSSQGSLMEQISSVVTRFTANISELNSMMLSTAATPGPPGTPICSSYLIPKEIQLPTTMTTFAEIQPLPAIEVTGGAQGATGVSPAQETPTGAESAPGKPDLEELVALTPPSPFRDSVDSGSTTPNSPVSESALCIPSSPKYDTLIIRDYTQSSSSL

[2] = biological target: T1, Metabotropic glutamate receptor 5; test: Inverse agonist activity at rat mGluR5 expressed in HEK293A cells coexpressing Gqalpha assessed as inhibition of basal D-myo-inositol 1 production by ELISA
Mus musculus [3] = test: Anxiolytic activity in Swiss Webster mouse assessed as increase in locomotor activity at 30 mg/kg, ip administered as single dose 15 mins prior to testing by open-field test; format: functional, organism-based; parameters: dose 30 mg/kg
Procedure, shortened: (§1)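 Open-field test in mice. Drugs were suspended in 2% ethanol/10% Tween 80/water (MTEP in saline) and given ip 15 min before testing. Locomotor activity and time in the center region were recorded. n = 10–12 per dose, means ± SEM. Each dose was compared with its within-group vehicle cohort by one-way ANOVA with Bonferroni post hoc test.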

Mus musculus [4] = test: Anxiolytic activity in Swiss Webster mouse assessed as increase in time spent in the centre region at 30 mg/kg, ip administered as single dose 15 mins prior to testing by open-field test; format: functional, organism-based; parameters: dose 30 mg/kg; procedure, shortened: as §1
Mus musculus [5] = test: Anxiolytic activity in Swiss Webster mouse assessed as increase in time spent in light compartment at 30 mg/kg, ip administered as single dose 15 mins prior to testing by light-dark box test; format: functional, organism-based; parameters: dose 30 mg/kg
Procedure, shortened: (§2)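 Light–dark box test in mice. Drugs were given ip 15 min pretest in a 2% ethanol, 10% Tween 80 and water suspension (MTEP in saline). Read-outs were the proportion of time in the light compartment and the number of light–dark transitions. n = 10–12 per dose, means ± SEM. One-way ANOVA with Bonferroni test against the within-group vehicle cohort.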

Mus musculus [6] = test: Anxiolytic activity in Swiss Webster mouse assessed as increase in number of compartment transitions at 30 mg/kg, ip administered as single dose 15 mins prior to testing by light-dark box test; format: functional, organism-based; parameters: dose 30 mg/kg; procedure, shortened: as §2
[7] = biological target: Metabotropic glutamate receptor 5 (Rattus norvegicus) (UniProt P31424); test: Inverse agonist activity at rat mGluR5 expressed in HEK293A cells coexpressing Gqalpha assessed as inhibition of quisqualic-induced D-myo-inositol 1 production by ELISA; format: functional, cell-based; settings: HEK293-A
Metabotropic glutamate receptor 5 (Rattus norvegicus), sequence (P31424 21-1203 limits assumed): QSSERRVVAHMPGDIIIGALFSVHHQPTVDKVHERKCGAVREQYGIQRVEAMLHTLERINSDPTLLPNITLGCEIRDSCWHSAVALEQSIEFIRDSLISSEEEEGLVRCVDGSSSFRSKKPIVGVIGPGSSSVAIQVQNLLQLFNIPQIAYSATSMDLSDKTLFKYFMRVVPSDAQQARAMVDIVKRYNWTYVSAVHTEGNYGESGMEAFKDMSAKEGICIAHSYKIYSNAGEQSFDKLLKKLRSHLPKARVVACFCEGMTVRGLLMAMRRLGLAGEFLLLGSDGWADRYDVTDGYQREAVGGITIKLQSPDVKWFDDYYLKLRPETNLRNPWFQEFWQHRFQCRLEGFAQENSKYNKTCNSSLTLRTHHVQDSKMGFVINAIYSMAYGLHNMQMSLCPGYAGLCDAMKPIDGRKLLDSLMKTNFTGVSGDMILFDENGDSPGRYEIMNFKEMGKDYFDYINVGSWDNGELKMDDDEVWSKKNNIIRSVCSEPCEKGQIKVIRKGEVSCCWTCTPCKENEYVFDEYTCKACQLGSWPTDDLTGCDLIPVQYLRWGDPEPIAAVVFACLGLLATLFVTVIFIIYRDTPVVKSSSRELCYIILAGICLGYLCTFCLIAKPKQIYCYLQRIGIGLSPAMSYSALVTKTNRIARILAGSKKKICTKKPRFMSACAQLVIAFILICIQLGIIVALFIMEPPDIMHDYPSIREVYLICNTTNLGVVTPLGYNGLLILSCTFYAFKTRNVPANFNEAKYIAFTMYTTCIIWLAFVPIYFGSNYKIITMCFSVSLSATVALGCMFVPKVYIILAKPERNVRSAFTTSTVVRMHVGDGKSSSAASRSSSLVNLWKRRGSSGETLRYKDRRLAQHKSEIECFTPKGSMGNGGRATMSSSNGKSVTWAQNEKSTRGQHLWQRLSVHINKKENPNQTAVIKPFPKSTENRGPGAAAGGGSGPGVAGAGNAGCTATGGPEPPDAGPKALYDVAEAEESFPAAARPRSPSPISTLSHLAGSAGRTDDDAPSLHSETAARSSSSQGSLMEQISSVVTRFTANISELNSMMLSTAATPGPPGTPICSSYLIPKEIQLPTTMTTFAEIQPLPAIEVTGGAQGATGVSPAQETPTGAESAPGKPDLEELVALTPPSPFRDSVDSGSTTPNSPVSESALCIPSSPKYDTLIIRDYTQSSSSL
Procedure, shortened: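 IP₃ production was gauged indirectly by IP-One ELISA for IP₁ accumulation. Dose–response curves were run without agonist and in the presence of 1 μM quisqualic acid.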

Mus musculus [8] = test: Anxiolytic activity in ip dosed Swiss Webster mouse assessed as increase in locomotor activity administered as single dose 15 mins prior to testing by open-field test; format: functional, organism-based; procedure, shortened: as §1
Mus musculus [9] = test: Anxiolytic activity in ip dosed Swiss Webster mouse assessed as increase in time spent in the centre region administered as single dose 15 mins prior to testing by open-field test; format: functional, organism-based; procedure, shortened: as §1
Mus musculus [10] = test: Anxiolytic activity in ip dosed Swiss Webster mouse assessed as increase in time spent in light compartment administered as single dose 15 mins prior to testing by light-dark box test; format: functional, organism-based; procedure, shortened: as §2
Mus musculus [11] = test: Anxiolytic activity in ip dosed Swiss Webster mouse assessed as increase in number of compartment transitions administered as single dose 15 mins prior to testing by light-dark box test; format: functional, organism-based; procedure, shortened: as §2
Mus musculus [12] = test: Anxiolytic activity in Swiss Webster mouse assessed as increase in locomotor activity at 3 to 30 mg/kg, ip administered as single dose 15 mins prior to testing by open-field test; format: functional, organism-based; procedure, shortened: as §1
Mus musculus [13] = test: Anxiolytic activity in Swiss Webster mouse assessed as increase in time spent in the centre region at 3 to 30 mg/kg, ip administered as single dose 15 mins prior to testing by open-field test; format: functional, organism-based; procedure, shortened: as §1
Mus musculus [14] = test: Anxiolytic activity in Swiss Webster mouse assessed as increase in time spent in light compartment at 3 to 30 mg/kg, ip administered as single dose 15 mins prior to testing by light-dark box test; format: functional, organism-based; procedure, shortened: as §2
Mus musculus [15] = test: Anxiolytic activity in Swiss Webster mouse assessed as increase in number of compartment transitions at 3 to 30 mg/kg, ip administered as single dose 15 mins prior to testing by light-dark box test; format: functional, organism-based; procedure, shortened: as §2
Mus musculus [16] = test: Anxiolytic activity in Swiss Webster mouse assessed as increase in locomotor activity at 10 mg/kg, ip administered as single dose 15 mins prior to testing by open-field test; format: functional, organism-based; parameters: dose 10 mg/kg; procedure, shortened: as §1
Mus musculus [17] = test: Anxiolytic activity in Swiss Webster mouse assessed as increase in time spent in the centre region at 10 mg/kg, ip administered as single dose 15 mins prior to testing by open-field test; format: functional, organism-based; parameters: dose 10 mg/kg; procedure, shortened: as §1
Mus musculus [18] = test: Anxiolytic activity in Swiss Webster mouse assessed as increase in time spent in light compartment at 10 mg/kg, ip administered as single dose 15 mins prior to testing by light-dark box test; format: functional, organism-based; parameters: dose 10 mg/kg; procedure, shortened: as §2
Mus musculus [19] = test: Anxiolytic activity in Swiss Webster mouse assessed as increase in number of compartment transitions at 10 mg/kg, ip administered as single dose 15 mins prior to testing by light-dark box test; format: functional, organism-based; parameters: dose 10 mg/kg; procedure, shortened: as §2
[20] = biological target: Metabotropic glutamate receptor 5 (Rattus norvegicus) (UniProt P31424); test: Ratio of MPEP Ki to compound Ki for mGluR5 in Sprague-Dawley rat brain membrane; format: cell membranes
Mus musculus [21] = test: Anxiolytic activity in Swiss Webster mouse assessed as increase in locomotor activity at 0.1 to 0.3 mg/kg, ip administered as single dose 15 mins prior to testing by open-field test; format: functional, organism-based; procedure, shortened: as §1
Mus musculus [22] = test: Anxiolytic activity in Swiss Webster mouse assessed as increase in time spent in the centre region at 0.1 to 0.3 mg/kg, ip administered as single dose 15 mins prior to testing by open-field test; format: functional, organism-based; procedure, shortened: as §1
Mus musculus [23] = test: Anxiolytic activity in Swiss Webster mouse assessed as increase in time spent in light compartment at 0.1 to 0.3 mg/kg, ip administered as single dose 15 mins prior to testing by light-dark box test; format: functional, organism-based; procedure, shortened: as §2
Mus musculus [24] = test: Anxiolytic activity in Swiss Webster mouse assessed as increase in number of compartment transitions at 0.1 to 0.3 mg/kg, ip administered as single dose 15 mins prior to testing by light-dark box test; format: functional, organism-based; procedure, shortened: as §2
Mus musculus [25] = test: Anxiolytic activity in Swiss Webster mouse assessed as increase in locomotor activity at 3 mg/kg, ip administered as single dose 15 mins prior to testing by open-field test; format: functional, organism-based; parameters: dose 3 mg/kg; procedure, shortened: as §1
Mus musculus [26] = test: Anxiolytic activity in Swiss Webster mouse assessed as increase in time spent in the centre region at 3 mg/kg, ip administered as single dose 15 mins prior to testing by open-field test; format: functional, organism-based; parameters: dose 3 mg/kg; procedure, shortened: as §1
Mus musculus [27] = test: Anxiolytic activity in Swiss Webster mouse assessed as increase in time spent in light compartment at 3 mg/kg, ip administered as single dose 15 mins prior to testing by light-dark box test; format: functional, organism-based; parameters: dose 3 mg/kg; procedure, shortened: as §2
Mus musculus [28] = test: Anxiolytic activity in Swiss Webster mouse assessed as increase in number of compartment transitions at 3 mg/kg, ip administered as single dose 15 mins prior to testing by light-dark box test; format: functional, organism-based; parameters: dose 3 mg/kg; procedure, shortened: as §2
Mus musculus [29] = test: Anxiolytic activity in Swiss Webster mouse assessed as increase in locomotor activity at 0.3 mg/kg, ip administered as single dose 15 mins prior to testing by open-field test; format: functional, organism-based; parameters: dose 0.3 mg/kg; procedure, shortened: as §1
Mus musculus [30] = test: Anxiolytic activity in Swiss Webster mouse assessed as increase in time spent in the centre region at 0.3 mg/kg, ip administered as single dose 15 mins prior to testing by open-field test; format: functional, organism-based; parameters: dose 0.3 mg/kg; procedure, shortened: as §1
Mus musculus [31] = test: Anxiolytic activity in Swiss Webster mouse assessed as increase in time spent in light compartment at 0.3 mg/kg, ip administered as single dose 15 mins prior to testing by light-dark box test; format: functional, organism-based; parameters: dose 0.3 mg/kg; procedure, shortened: as §2
Mus musculus [32] = test: Anxiolytic activity in Swiss Webster mouse assessed as increase in number of compartment transitions at 0.3 mg/kg, ip administered as single dose 15 mins prior to testing by light-dark box test; format: functional, organism-based; parameters: dose 0.3 mg/kg; procedure, shortened: as §2

Ki [1]: 37 nM
IC50 [2]: 30 nM
Compound: N#Cc1cccc(C#Cc2cccc(CO)n2)c1

Ki [1]: 52 nM
IC50 [2]: 500 nM
Compound: N#Cc1cncc(C#Cc2cccc(C#N)n2)c1

Ki [1]: 7.5 nM
IC50 [2]: 50 nM
Compound: N#Cc1cc(F)cc(C#Cc2cccc(CO)n2)c1

Ki [1]: 150 nM
IC50 [2]: 210 nM
Compound: N#Cc1cccc(C#Cc2cccc(F)n2)c1

Ki [1]: 55 nM
IC50 [2]: 200 nM
Compound: COc1cccc(C#Cc2cncc(C#N)c2)n1

Ki [1]: 1.29 nM
IC50 [2]: 3.4 nM
Compound: COc1cc(C#N)cc(C#Cc2cccc(C)n2)c1

inhibition [7]: Dose-dependent effect
Compound: Cc1cccc(C#Cc2ccccc2)n1
Activity (Mus musculus [3]): Active
Activity (Mus musculus [4]): inactive
Activity (Mus musculus [5]): inactive
Activity (Mus musculus [6]): inactive
Activity (Mus musculus [8]): Dose-dependent effect
Activity (Mus musculus [9]): Dose-dependent effect
Activity (Mus musculus [10]): Dose-dependent effect
Activity (Mus musculus [11]): Dose-dependent effect
Activity (Mus musculus [12]): Active
Activity (Mus musculus [13]): Active
Activity (Mus musculus [14]): Active
Activity (Mus musculus [15]): Active

Ki [1]: 1.04 nM
IC50 [2]: 13 nM
Compound: Cc1cccc(C#Cc2cccc(C#N)c2)n1

inhibition [7]: Dose-dependent effect
Compound: Cc1nc(C#Cc2cccnc2)cs1
Activity (Mus musculus [8]): Dose-dependent effect
Activity (Mus musculus [9]): Dose-dependent effect
Activity (Mus musculus [10]): Dose-dependent effect
Activity (Mus musculus [11]): Dose-dependent effect
Activity (Mus musculus [16]): Active
Activity (Mus musculus [17]): Active
Activity (Mus musculus [18]): Active
Activity (Mus musculus [19]): Active

Ki [1]: > 10000 nM
Compound: N#Cc1cccc(C#Cc2cccc(C(N)=O)c2)n1

Ki [1]: 45 nM
IC50 [2]: 700 nM
Compound: CCCCc1cccc(C#Cc2cccc(C#N)c2)n1

Ki [1]: 2.7 nM
Ratio Ki [20]: 6
inhibition [7]: Dose-dependent effect
IC50 [2]: 9 nM
Compound: N#Cc1cc(F)cc(C#Cc2cccc(C#N)n2)c1
Activity (Mus musculus [8]): Dose-dependent effect
Activity (Mus musculus [9]): Dose-dependent effect
Activity (Mus musculus [10]): Dose-dependent effect
Activity (Mus musculus [11]): Dose-dependent effect
Activity (Mus musculus [21]): Active
Activity (Mus musculus [22]): Active
Activity (Mus musculus [23]): Active
Activity (Mus musculus [24]): Active
Activity (Mus musculus [25]): inactive
Activity (Mus musculus [26]): inactive
Activity (Mus musculus [27]): inactive
Activity (Mus musculus [28]): inactive

Ki [1]: 3.4 nM
IC50 [2]: 80 nM
Compound: CCc1cccc(C#Cc2cccc(C#N)c2)n1

Ki [1]: 114 nM
IC50 [2]: 300 nM
Compound: CC(=O)c1cccc(C#Cc2cccc(C#N)c2)n1

Ki [1]: > 10000 nM
Compound: N#Cc1cncc(C#Cc2cccc(CO)n2)c1

Ki [1]: 40 nM
IC50 [2]: 400 nM
Compound: COc1cccc(C#Cc2cc(F)cc(C#N)c2)n1

Ki [1]: 8.2 nM
IC50 [2]: 20 nM
Compound: N#Cc1cccc(C#Cc2cccc(C#N)n2)c1

Ki [1]: 41 nM
IC50 [2]: 80 nM
Compound: N#Cc1cc(F)cc(C#Cc2cccc(F)n2)c1

Ki [1]: 64 nM
IC50 [2]: 240 nM
Compound: CC(=O)c1cccc(C#Cc2cc(F)cc(C#N)c2)n1

Ki [1]: > 10000 nM
Compound: N#Cc1cccc(C#Cc2cc(F)cc(C(N)=O)c2)n1

Ki [1]: 200 nM
IC50 [2]: 300 nM
Compound: COc1cccc(C#Cc2cccc(C#N)c2)n1

Ki [1]: 0.67 nM
Ratio Ki [20]: 24
inhibition [7]: Dose-dependent effect
IC50 [2]: 2.4 nM
Compound: Cc1cccc(C#Cc2cc(F)cc(C#N)c2)n1
Activity (Mus musculus [8]): Dose-dependent effect
Activity (Mus musculus [9]): Dose-dependent effect
Activity (Mus musculus [10]): Dose-dependent effect
Activity (Mus musculus [11]): Dose-dependent effect
Activity (Mus musculus [29]): Active
Activity (Mus musculus [30]): Active
Activity (Mus musculus [31]): Active
Activity (Mus musculus [32]): Active
Activity (Mus musculus [25]): Active
Activity (Mus musculus [26]): inactive
Activity (Mus musculus [27]): inactive
Activity (Mus musculus [28]): inactive
